Assay results from ChEMBL document CHEMBL4359826, “Preparation of bivalent agonists for targeting the mu opioid and cannabinoid receptors” (Eur J Med Chem, 2019).
Active and inactive are the calls of the source.

Columns and labels:
Rattus norvegicus [1] = organism: Rattus norvegicus; test: Agonist activity at MOR/CB1R/CB2R in Wistar rat brain membranes after 60 mins by [35S]-GTPgammaS binding assay relative to control; assay type: cell membranes
Summary of the method: (§1)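 Rat brain membranes (30 µg protein/tube) incubated 60 min at 30 °C with 0.05 nM [35S]GTPγS and ligand at 10^-10–10^-5 M. Buffer: 50 mM Tris-HCl pH 7.4 with 30 µM GDP, 100 mM NaCl, 3 mM MgCl2, 1 mM EGTA. […] Nonspecific binding taken with 10 µM GTPγS; basal set as 100%. Filtration and scintillation counting; n≥3.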

Mu-type opioid receptor [2] = target: T1, Mu-type opioid receptor (Rattus norvegicus, UniProt P33535); test: Displacement of [3H]DAMGO from MOR in Wistar rat brain membranes after 60 mins by liquid scintillation analysis; assay type: cell membranes
[3] = target: Delta-type opioid receptor (Rattus norvegicus, UniProt P33533); test: Displacement of [3H]Ile5,6-deltorphin-2 from DOR in Wistar rat brain membranes after 60 mins by liquid scintillation analysis; assay type: cell membranes
[4] = target: T2, Cannabinoid receptor 2 (Rattus norvegicus) (UniProt Q9QZN9); test: Agonist activity at CB2R in Wistar rat brain membranes at 10 uM in presence of AM630 after 60 mins by [35S]-GTPgammaS binding assay relative to control; assay type: functional, cell membranes; summary of the method: as §1
T2 sequence (whole entry): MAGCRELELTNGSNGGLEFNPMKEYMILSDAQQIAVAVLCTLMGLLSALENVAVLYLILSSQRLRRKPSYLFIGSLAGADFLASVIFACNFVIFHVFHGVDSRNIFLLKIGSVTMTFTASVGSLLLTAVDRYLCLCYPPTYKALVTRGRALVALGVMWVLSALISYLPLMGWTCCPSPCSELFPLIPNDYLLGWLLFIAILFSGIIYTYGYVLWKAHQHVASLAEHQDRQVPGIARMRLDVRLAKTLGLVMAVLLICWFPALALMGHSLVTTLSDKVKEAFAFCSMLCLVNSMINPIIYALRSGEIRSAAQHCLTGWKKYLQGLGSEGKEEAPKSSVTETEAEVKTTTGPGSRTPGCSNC

[5] = target: Cannabinoid receptor 1 (Rattus norvegicus) (UniProt P20272); test: Agonist activity at CB1R in Wistar rat brain membranes at 10 uM in presence of rimonabant after 60 mins by [35S]-GTPgammaS binding assay relative to control; assay type: functional, cell membranes; summary of the method: as §1
[6] = target: Kappa-type opioid receptor (Cavia porcellus, UniProt P41144); assay type: cell membranes, Brain, Membranes
Rattus norvegicus [7] = test: Effect on nociception of the contralateral paw in rat model of sodium iodoacetate-induced osteoarthritis paw withdrawal threshold in late phase at 20 ug administered as intrathecal injection measured after 60 to 90 mins by Von Frey test (reference value: 43 +/- 3.4 g); assay type: organism-based; conditions: in vivo, icv_or_intrathecal
[8] = Agonist activity at MOR/CB1R/CB2R receptor in Wistar rat brain membranes after 60 mins by [35S]-GTPgammaS binding assay; assay type: cell membranes
Rattus norvegicus [9] = organism: Rattus norvegicus; conditions: Wistar, Brain, Membranes, at 10 µM
Cannabinoid receptor 2 = target: T3, Cannabinoid receptor 2 (Rattus norvegicus, UniProt Q9QZN9); test: Agonist activity at CB2R in Wistar rat brain membranes in presence of AM630 after 60 mins by [35S]-GTPgammaS binding assay; assay type: functional, cell membranes; summary of the method: as §1
T3 sequence (Q9QZN9 whole entry): T2 sequence (whole entry)

Cannabinoid receptor 1 = Cannabinoid receptor 1 (Rattus norvegicus, UniProt P20272); test: Agonist activity at CB1R in Wistar rat brain membranes in presence of rimonabant after 60 mins by [35S]-GTPgammaS binding assay; assay type: functional, cell membranes; summary of the method: as §1
Cannabinoid receptor [10] = target: T4, Cannabinoid receptor (Rattus norvegicus, UniProt Q9QZN9+P20272); test: Displacement of [3H]JWH-018 from CB1R/CB2R in Wistar rat brain membranes after 60 mins by liquid scintillation analysis; assay type: cell membranes
Cannabinoid receptor [11] = target: T4, Cannabinoid receptor; assay type: cell membranes, Wistar, Brain, Membranes
Rattus norvegicus [12] = organism: Rattus norvegicus; test: Agonist activity at MOR/CB1R/CB2R in Wistar rat brain membranes at 10 uM in presence of naloxone,rimonabant and AM630 after 60 mins by [35S]-GTPgammaS binding assay relative to control; assay type: cell membranes; summary of the method: as §1
Rattus norvegicus [13] = test: Effect on nociception of the contralateral paw in rat model of sodium iodoacetate-induced osteoarthritis paw withdrawal threshold in early phase at 20 ug administered as intrathecal injection measured up to 45 mins by Von Frey test (reference value: 44 +/- 2.4 g); assay type: organism-based; conditions: in vivo, icv_or_intrathecal, 0.75 h
[14] = target: Mu-type opioid receptor (Rattus norvegicus) (UniProt P33535); test: Agonist activity at MOR in Wistar rat brain membranes at 10 uM in presence of naloxone after 60 mins by [35S]-GTPgammaS binding assay relative to control; assay type: functional, cell membranes
Summary of the method: (§2)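 Rat brain membranes (30 µg protein/tube) incubated 60 min at 30 °C with 0.05 nM [35S]GTPγS and ligand at 10^-10–10^-5 M. Buffer: 50 mM Tris-HCl pH 7.4 with 30 µM GDP, 100 mM NaCl, 3 mM MgCl2, 1 mM EGTA. Nonspecific binding taken with 10 µM GTPγS; basal set as 100%. Filtration and scintillation counting; n≥3.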

Mu-type opioid receptor [15] = target: T1, Mu-type opioid receptor; test: Agonist activity at MOR in Wistar rat brain membranes in presence of naloxone after 60 mins by [35S]-GTPgammaS binding assay; assay type: functional, cell membranes; summary of the method: as §2
Mus musculus = test: Antinociceptive activity in CD-1 mouse assessed as increase in thermal latency at 10 mg/kg, iv after 15 to 120 mins by hot plate technique; assay type: functional, organism-based
Summary of the method: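 Male CD-1 mice (25 g) given 10 mg/kg i.v. in 10 mL/kg; vehicle saline with 5% DMSO. Hot plate held at 55.0 °C. Latency to paw lick or jump, cut-off 60 s, read at 15–120 min. Baseline is the mean of three pre-test readings. Data given as %MPE; n=6/group.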

Rattus norvegicus [16] = test: Antiallodynic activity in sodium iodoacetate-induced rat model of osteoarthritis assessed as increase in maximum effect in early phase at 20 ug administered as intrathecal injection measured up to 45 mins by Von Frey test; assay type: functional, organism-based
[17] = target: T5, Cannabinoid receptor (Rattus norvegicus) (UniProt Q9QZN9+P20272); test: Antagonist activity at CB1R/CB2R in Wistar rat brain membranes at 10 uM in presence of JWH-018 after 60 mins by [35S]-GTPgammaS binding assay relative to control; assay type: functional, cell membranes; summary of the method: as §1
[18] = target: T2, Cannabinoid receptor 2 (Rattus norvegicus); test: Displacement of [3H]JWH-018 from CB2R in Wistar rat brain membranes at 10 uM after 60 mins by liquid scintillation analysis relative to control; assay type: cell membranes
Summary of the method: (§3)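 Whole rat brain membranes (cerebellum removed; 0.3–0.5 mg/mL protein) in 50 mM Tris-HCl pH 7.4 with 2.5 mM EGTA, 5 mM MgCl2 and 0.5 mg/mL fatty-acid-free BSA, 30 °C. Kinetics used 0.6 nM [3H]JWH-018: association over 0–90 min, dissociation started with 10 µM JWH-018 after 60 min. Saturation over 0.5–35 nM. Competitors at 10^-11–10^-5 M, 60 min. Nonspecific binding with 10 µM JWH-018. Filtration onto PEI-soaked GF/B filters; n≥3.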

[19] = target: T5, Cannabinoid receptor (Rattus norvegicus); test: Displacement of [3H]JWH-018 from CB1R/CB2R in Wistar rat brain membranes assessed as pseudo-first order rate constant at 10 uM up to 90 mins by liquid scintillation analysis; assay type: cell membranes; summary of the method: as §3
Cannabinoid receptor [20] = target: T4, Cannabinoid receptor; test: Agonist activity at CB1R/CB2R in Wistar rat brain membranes after 60 mins by [35S]-GTPgammaS binding assay; assay type: functional, cell membranes; summary of the method: as §1
[21] = target: T5, Cannabinoid receptor (Rattus norvegicus); test: Agonist activity at CB1R/CB2R in Wistar rat brain membranes after 60 mins by [35S]-GTPgammaS binding assay relative to control; assay type: functional, cell membranes; summary of the method: as §1
[22] = target: T5, Cannabinoid receptor (Rattus norvegicus); test: Displacement of [3H]JWH-018 from CB1R/CB2R in Wistar rat brain membranes assessed as specific binding at 10 uM up to 90 mins by liquid scintillation analysis relative to control; assay type: cell membranes; summary of the method: as §3
[23] = target: T5, Cannabinoid receptor (Rattus norvegicus); test: Displacement of [3H]JWH-018 from CB1R/CB2R in Wistar rat brain membranes assessed as maximum efficacy at 10 uM by liquid scintillation analysis; assay type: cell membranes; summary of the method: as §3
Cannabinoid receptor [24] = target: T4, Cannabinoid receptor; test: Displacement of [3H]JWH-018 from CB1R/CB2R in Wistar rat brain membranes assessed as dissociation constant by liquid scintillation analysis; assay type: cell membranes; summary of the method: as §3
[25] = target: T5, Cannabinoid receptor (Rattus norvegicus); test: (§4) Displacement of [3H]JWH-018 from CB1R/CB2R in Wistar rat brain membranes assessed as dissociation rate constant at 10 uM by liquid scintillation analysis; assay type: cell membranes; summary of the method: as §3
Cannabinoid receptor [26] = target: T4, Cannabinoid receptor; test: as §4; assay type: cell membranes; summary of the method: as §3
[27] = target: T5, Cannabinoid receptor (Rattus norvegicus); test: Displacement of [3H]JWH-018 from CB1R/CB2R in Wistar rat brain membranes at 10 uM by liquid scintillation analysis relative to control; assay type: cell membranes; summary of the method: as §3
Mu-type opioid receptor [28] = target: T1, Mu-type opioid receptor; test: Agonist activity at MOR in Wistar rat brain membranes after 60 mins by [35S]-GTPgammaS binding assay; assay type: functional, cell membranes
Rattus norvegicus [29] = test: Effect on nociception of the contralateral paw in rat model of sodium iodoacetate-induced osteoarthritis assessed as paw withdrawal threshold in late phase at 7 ug administered as intrathecal injection measured after 60 to 90 mins by Von Frey test (reference value: 43 +/- 3.4 g); assay type: ADME, organism-based; conditions: in vivo, icv_or_intrathecal
Rattus norvegicus [30] = test: Antiallodynic activity in sodium iodoacetate-induced rat model of osteoarthritis assessed as increase in maximum effect in early phase at 7 ug administered as intrathecal injection measured up to 45 mins by Von Frey test; assay type: functional, organism-based
Rattus norvegicus [31] = test: Effect on nociception of the contralateral paw in rat model of sodium iodoacetate-induced osteoarthritis assessed as paw withdrawal threshold in early phase at 7 ug administered as intrathecal injection measured up to 45 mins by Von Frey test (reference value: 44 +/- 2.4 g); assay type: ADME, organism-based; conditions: in vivo, icv_or_intrathecal, 0.75 h
Rattus norvegicus [32] = test: Antiallodynic activity in sodium iodoacetate-induced rat model of osteoarthritis assessed as reduction in maximum effect in late phase at 20 ug administered as intrathecal injection measured up to 60 to 90 mins by Von Frey test; assay type: functional, organism-based

Chain of Delta-type opioid receptor (P33533 whole entry): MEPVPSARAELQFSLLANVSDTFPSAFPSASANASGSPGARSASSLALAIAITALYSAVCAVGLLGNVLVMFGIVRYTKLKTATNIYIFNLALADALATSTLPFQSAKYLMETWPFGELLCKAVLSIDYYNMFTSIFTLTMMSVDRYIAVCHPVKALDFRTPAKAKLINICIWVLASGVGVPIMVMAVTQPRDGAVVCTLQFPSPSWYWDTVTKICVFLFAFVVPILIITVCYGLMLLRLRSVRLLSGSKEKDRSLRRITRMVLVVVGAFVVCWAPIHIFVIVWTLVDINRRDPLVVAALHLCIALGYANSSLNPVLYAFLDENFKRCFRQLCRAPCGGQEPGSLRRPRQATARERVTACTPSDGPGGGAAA
T1 sequence (P33535 whole entry): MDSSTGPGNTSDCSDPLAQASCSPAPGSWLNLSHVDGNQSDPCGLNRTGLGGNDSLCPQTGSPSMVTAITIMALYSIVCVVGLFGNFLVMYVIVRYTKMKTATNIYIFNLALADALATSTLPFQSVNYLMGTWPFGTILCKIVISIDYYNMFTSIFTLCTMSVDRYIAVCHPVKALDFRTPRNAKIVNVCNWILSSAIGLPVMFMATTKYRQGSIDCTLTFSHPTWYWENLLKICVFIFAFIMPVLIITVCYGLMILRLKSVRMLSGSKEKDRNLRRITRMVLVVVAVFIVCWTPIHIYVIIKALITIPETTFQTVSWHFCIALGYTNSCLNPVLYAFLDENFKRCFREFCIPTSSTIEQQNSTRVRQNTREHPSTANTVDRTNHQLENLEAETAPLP
T5 sequence (P20272 whole entry, looked up, one chain of several): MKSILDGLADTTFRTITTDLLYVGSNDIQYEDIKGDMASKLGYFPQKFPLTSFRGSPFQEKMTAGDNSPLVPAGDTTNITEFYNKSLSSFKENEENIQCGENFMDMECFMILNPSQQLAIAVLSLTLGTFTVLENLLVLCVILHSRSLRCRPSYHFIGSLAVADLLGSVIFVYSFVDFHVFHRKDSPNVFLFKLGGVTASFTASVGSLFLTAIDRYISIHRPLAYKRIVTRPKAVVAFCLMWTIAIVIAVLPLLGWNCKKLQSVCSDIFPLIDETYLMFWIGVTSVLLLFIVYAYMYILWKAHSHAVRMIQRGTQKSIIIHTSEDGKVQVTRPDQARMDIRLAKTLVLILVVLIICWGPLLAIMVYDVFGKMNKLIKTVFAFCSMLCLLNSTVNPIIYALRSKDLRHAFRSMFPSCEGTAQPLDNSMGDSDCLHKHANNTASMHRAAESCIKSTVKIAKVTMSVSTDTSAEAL
Chain of Kappa-type opioid receptor (P41144 whole entry): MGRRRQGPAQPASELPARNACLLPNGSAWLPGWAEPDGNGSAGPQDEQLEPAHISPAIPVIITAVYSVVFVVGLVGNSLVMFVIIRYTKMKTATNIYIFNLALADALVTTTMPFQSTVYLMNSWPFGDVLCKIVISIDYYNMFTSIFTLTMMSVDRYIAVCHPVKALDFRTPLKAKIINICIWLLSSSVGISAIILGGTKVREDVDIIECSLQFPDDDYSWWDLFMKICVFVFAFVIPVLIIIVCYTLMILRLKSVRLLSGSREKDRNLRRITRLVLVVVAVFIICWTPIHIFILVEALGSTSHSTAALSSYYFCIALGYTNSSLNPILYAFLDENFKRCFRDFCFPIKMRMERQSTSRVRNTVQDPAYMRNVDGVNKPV
Chain of Cannabinoid receptor 1 (P20272 whole entry): as the sequence (P20272 whole entry, looked up, one chain of several) above
Chain of Cannabinoid receptor 1 (Rattus norvegicus) (P20272 whole entry): as the sequence (P20272 whole entry, looked up, one chain of several) above
Chain of Mu-type opioid receptor (Rattus norvegicus) (P33535 whole entry): as the sequence (P33535 whole entry) above

Row | Compound | Emax (Rattus norvegicus [1]) [%] | Ki (Mu-type opioid receptor [2]) [nM] | Ki [3] [nM] | Emax [4] [%] | Emax [5] [%] | Ki [6] [nM] | Activity (Rattus norvegicus [7]) [g] | EC50 [8] [nM] | Emax (Rattus norvegicus [9]) [%] | EC50 (Cannabinoid receptor 2) [nM] | EC50 (Cannabinoid receptor 1) [nM] | Ki (Cannabinoid receptor [10]) [nM] | Ki (Cannabinoid receptor [11]) [nM] | Emax (Rattus norvegicus [12]) [%] | Activity (Rattus norvegicus [13]) [g] | Activity (Mus musculus) | Activity (Rattus norvegicus [16]) | also measured
1 | COc1ccc2c3c1O[C@H]1/C(=N\OCC(=O)NCCCCCCNC(=O)CCCCCn4cc(C(=O)c5cccc6ccccc56)c5ccccc54)CC[C@@]4(O)[C@@H](C2)N(C)CC[C@]314 | 146 | 18 | 263 | 122 | 139 | 172 | 47 | 215 | 147 | 340 | 452 | 34 | 12 | 100 | 42 | Active | Active | Emax [14]: 112%; EC50 (Mu-type opioid receptor [15]): 397 nM
2 | COc1ccc(C(=O)c2c(C)n(CCN3CCOCC3)c3cc(I)ccc23)cc1 | – | – | – | – | – | – | – | – | – | – | – | 27 | – | – | – | – | – | Emax [17]: 100%; Activity [18]: 70%
3 | CCCCCn1cc(C(=O)c2cccc3ccccc23)c2ccccc21 | – | > 10000 | > 10000 | – | – | > 10000 | 42 | 69 | 163 | – | – | 3.4 | 2.9 | – | 41 | – | Active | K [19]: 0.124 min⁻¹; EC50 (Cannabinoid receptor [20]): 36 nM; Emax [21]: 167%; Activity [22]: 65%; Emax [23]: 1120 fmol/mg; Kd (Cannabinoid receptor [24]): 3.4 nM; Kdiss [25]: 0.00175 s⁻¹; Kd(app) (Cannabinoid receptor [26]): 6.5 nM; Activity [27]: 60%
4 | C[C@@H](NC(=O)[C@@H](N)Cc1ccc(O)cc1)C(=O)NCC(=O)N[C@@H](Cc1ccccc1)C(N)=O | – | 0.8 | – | – | – | 173 | – | 191 | 157 | – | – | > 10000 | > 10000 | – | – | – | – | EC50 (Mu-type opioid receptor [28]): 154 nM; Activity (Rattus norvegicus [29]): 40 g; Activity (Rattus norvegicus [30]): Active; Activity (Rattus norvegicus [31]): 43 g
5 | COc1ccc2c3c1O[C@H]1C(=O)CC[C@@]4(O)[C@@H](C2)N(C)CC[C@]314 [OXYCODONE] | – | – | – | – | – | – | 40 | – | – | – | – | – | – | – | 43 | – | Active | Activity (Rattus norvegicus [32]): Active
6 | C[C@@H](NC(=O)[C@@H](N)Cc1ccc(O)cc1)C(=O)NCC(=O)N[C@@H](Cc1ccccc1)C(=O)NCC(=O)NCCCCCn1cc(C(=O)c2cccc3ccccc23)c2ccccc21 | 161 | – | 134 | 148 | 125 | 63 | 35 | 114 | 160 | 671 | 378 | 251 | 317 | 100 | 39 | Active | Active | –
